For five compounds, MIC50 and half-life results are on record in ChEMBL document CHEMBL1128473, “[(Biaryloxy)alkyl]isoxazoles: picornavirus inhibitors” (J Med Chem, 1995).

In brackets after ≈: the same amount, converted by molar mass.

Series [1] has as its system Human rhinovirus sp. Put plainly: Concentration inhibiting 50% of the serotypes tested to 50% of the viral concentration of untreated controls following 72 hr of exposure. In kind it is functional. The procedure, abridged: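 Tissue culture infectious dose (TCID50) assay against a panel of 10 human rhinovirus serotypes. For each serotype, the viral concentration was compared with untreated controls after 72 h of compound exposure. MIC50 is the compound concentration at which half of the serotypes tested are reduced to 50% of the untreated-control viral concentration.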

Series [2] in a line: Metabolic stability expressed as half life values was monitored in vitro liver microsomal assay. The note with it: liver microsomes. The format is ADME, Microsome.

On to `Cc1cc(CCCOc2c(C)cc(-c3ccc(C#N)cc3)cc2C)on1`, for which the MIC50 in series [1] was 0.26 µM (≈ 0.0901 µg/mL). `Cc1cccc(-c2cc(C)c(OCCCc3cc(C)no3)c(C)c2)c1` had a half-life in series [2] of more than 3.33 h. Moreover, in series [1], the MIC50 was 0.23 µM (≈ 0.0772 µg/mL). Regarding `Cc1cc(CCCOc2c(C)cc(-c3ccccc3)cc2C)on1`, the half-life in series [2] is more than 3.33 h. In series [1], this compound displayed an MIC50 of 0.16 µM (≈ 0.0514 µg/mL). `Cc1cc(CCCOc2c(C)cc(-c3cccc(C#N)c3)cc2C)on1` registered an MIC50 in series [1] of more than 8.9 µM. Same read-out and setting: in the case of `Cc1cc(CCCOc2c(C)cc(-c3ccc([N+](=O)[O-])cc3)cc2C)on1` it was 0.76 µM (≈ 0.278 µg/mL).
